Measured values published in article PMC3908450 (Biological chemistry, 2011).
Read-outs that look alike come from different tables or passages of the source. Marks after values point to notes of the source that are not given here.

Tests used:
mutant ataxin-3 protein [1] = assay: Inhibition of mutant ATX3 protein expression in patient fibroblasts GM06151; assay type: cell-based, human; conditions: PNA conjugates
Outline: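 GM06151 fibroblasts (CAG 74 mutant/24 wild-type repeats) in MEM with 10% heat-inactivated FBS and 0.5% NEAA, 37 °C, 5% CO2, plated two days before dosing. Conjugate stocks heated 65 °C for 5 min, diluted in OptiMEM and added; medium replaced at 24 h; harvest typically day 4. 7.5% SDS-PAGE resolved mutant and wild-type ATX3 bands for western blotting, with β-actin also probed. Inhibition relative to control was fitted per replicate to get separate mutant and wild-type IC50s.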

mutant ataxin-3 protein [2] = conditions: PNA conjugate; GM06151 fibroblasts; ref Hue et al., 2009a; cited from earlier work

Substance	Selectivity (wt IC50 versus mut IC50) (mutant ataxin-3 protein [1])	Selectivity (wt IC50 versus mut IC50) (mutant ataxin-3 protein [2])
K8-GCTGCTG-K [REP7NK]	>1.7 fold	
K8-GCTGCTGCTGCTG-K8 [REP13KK]	1.8 fold	
K8-GCTGCTGCTGCTGCTGCTG-K [REP19NK]	3.4 fold	
K-GCTGCTG-K8 [REP7]	3.6 fold	
K-GCTGCTGCT-K8 [REP9]	3.0 fold	
K-GCTGCTGCTGC-K8 [REP11]	3.4 fold	
K-GCTGCTGCTGCTG-K4 [REP13K4]	2.3 fold	
K-GCTGCTGCTGCTG-K6 [REP13K6]	5.0 fold	
K-GCTGCTGCTGCTG-K8 [REP13]	2.2 fold	
K-GCTGCTGCTGCTGCTG-K8 [REP16]	2.4 fold	
K-GCTGCTGCTGCTGCTGCTG-(Kpeptoid)8 [REP19P]	>2.2 fold	
K-GCTGCTGCTGCTGCTGCTG-K8 [REP19]		2.7 ^‡ fold
K-GCTGCTGCTGCTGCTGCTG-R8 [REP19R]	1.6 fold	
K-GCTGCTGCTGCTGCTGCTG-Spacer-K8 [REP19S]	1.7 fold	
R8-GCTGCTGCTGCTGCTGCTG-K [REP19NR]	2.7 fold	
